{"source": "ChEMBL document CHEMBL3526138", "about": "“Excretion and metabolism of milnacipran in humans after oral administration of milnacipran hydrochloride” (Drug Metab Dispos, 2012)", "key": {"Homo sapiens [1]": {"system": "Homo sapiens", "assay": "Total drug excretion in human at 100 mg, po up to 144 hrs by liquid scintillation counting analysis", "assay_type": "ADME, organism-based", "settings": "in vivo"}, "Homo sapiens [2]": {"system": "Homo sapiens", "assay": "Cmax in human assessed as radioactivity at 100 mg, po by liquid scintillation counting analysis", "assay_type": "ADME, organism-based", "design": "dose 100 mg, route oral", "settings": "in vivo", "in_short": "(§1)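 Healthy males given single oral [14C] milnacipran hydrochloride (100 μCi; 1 μCi/mg) after breakfast. Blood drawn into chilled K3EDTA tubes pre-dose to 120 h, plasma spun ≥2,500 g 10 min 4°C and frozen -80°C. Radioactivity counted by LSC for 5 min, converted to ng equivalent/mL via specific activity. Parameters by non-compartmental analysis; subjects without emesis.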"}, "Homo sapiens [3]": {"system": "Homo sapiens", "assay": "AUC (0 to t) in human assessed as radioactivity at 100 mg, po by liquid scintillation counting analysis", "assay_type": "ADME, organism-based, Plasma", "settings": "in vivo", "in_short": "as §1"}, "Homo sapiens [4]": {"system": "Homo sapiens", "assay": "AUC (0 to infinity) in human assessed as radioactivity at 100 mg, po by liquid scintillation counting analysis", "assay_type": "ADME, organism-based, Plasma", "design": "dose 100 mg, route oral, time infinity", "settings": "in vivo", "in_short": "as §1"}, "Homo sapiens [5]": {"system": "Homo sapiens", "assay": "Tmax in human assessed as radioactivity at 100 mg, po by liquid scintillation counting analysis", "assay_type": "ADME, organism-based", "settings": "in vivo", "in_short": "as §1"}, "Homo sapiens [6]": {"system": "Homo sapiens", "assay": "Half life in human assessed as radioactivity at 100 mg, po by liquid scintillation counting analysis", "assay_type": "ADME, organism-based", "settings": "in vivo", "in_short": "as §1"}, "[7]": {"assay": "Drug excretion in human urine at 100 mg, po up to 4 hrs by liquid scintillation counting analysis", "assay_type": "ADME, organism-based", "settings": "in vivo", "in_short": "(§2)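 Urine pooled at 0-4, 4-8, 8-12, 12-24 h, then daily intervals to 120 h after single oral 100 mg [14C] milnacipran hydrochloride; frozen -80°C and counted by LSC. Excreted amount = concentration × volume, given as % of dosed radioactivity, summed cumulatively per subject.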"}, "Plasma": {"system": "Plasma", "assay": "Drug recovery in human plasma at 100 mg, po by HPLC analysis", "assay_type": "ADME, organism-based", "settings": "in vivo", "in_short": "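Pooled plasma extracted for metabolite profiling; recovery of radioactivity through sample processing and through Phenyl-Hexyl HPLC column (0.5-min fractions counted by LSC) expressed as % of plasma or sample radioactivity.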"}, "[8]": {"assay": "Drug excretion in human urine at 100 mg, po up to 8 hrs by liquid scintillation counting analysis", "assay_type": "ADME, organism-based", "settings": "in vivo", "in_short": "as §2"}, "[9]": {"assay": "Drug excretion in human urine at 100 mg, po up to 12 hrs by liquid scintillation counting analysis", "assay_type": "ADME, organism-based", "settings": "in vivo", "in_short": "as §2"}, "[10]": {"assay": "Drug excretion in human urine at 100 mg, po up to 24 hrs by liquid scintillation counting analysis", "assay_type": "ADME, organism-based", "settings": "in vivo", "in_short": "as §2"}, "[11]": {"assay": "Drug excretion in human urine at 100 mg, po up to 48 hrs by liquid scintillation counting analysis", "assay_type": "ADME, organism-based", "settings": "in vivo", "in_short": "as §2"}, "[12]": {"assay": "Drug excretion in human urine at 100 mg, po up to 72 hrs by liquid scintillation counting analysis", "assay_type": "ADME, organism-based", "settings": "in vivo", "in_short": "as §2"}, "[13]": {"assay": "Drug excretion in human urine at 100 mg, po up to 96 hrs by liquid scintillation counting analysis", "assay_type": "ADME, organism-based", "settings": "in vivo", "in_short": "as §2"}, "[14]": {"assay": "Drug excretion in human urine at 100 mg, po up to 120 hrs by liquid scintillation counting analysis", "assay_type": "ADME, organism-based", "settings": "in vivo", "in_short": "as §2"}, "[15]": {"assay": "Drug excretion in human urine at 100 mg, po up to 144 hrs by liquid scintillation counting analysis", "assay_type": "ADME, organism-based", "settings": "in vivo"}, "[16]": {"assay": "Drug excretion in human feces at 100 mg, po up to 24 hrs by liquid scintillation counting analysis", "assay_type": "ADME, organism-based", "settings": "in vivo", "in_short": "(§3)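 Feces pooled into 24-h collections to 120 h after oral 100 mg [14C] dose, frozen -80°C, homogenised in water. Triplicate weighed aliquots combusted in sample oxidizer, counted by LSC 5 min. Excreted amount = concentration × sample weight, expressed as % of dosed radioactivity and summed cumulatively per subject.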"}, "[17]": {"assay": "Drug excretion in human feces at 100 mg, po up to 48 hrs by liquid scintillation counting analysis", "assay_type": "ADME, organism-based", "settings": "in vivo", "in_short": "as §3"}, "[18]": {"assay": "Drug excretion in human feces at 100 mg, po up to 72 hrs by liquid scintillation counting analysis", "assay_type": "ADME, organism-based", "settings": "in vivo", "in_short": "as §3"}, "[19]": {"assay": "Drug excretion in human feces at 100 mg, po up to 96 hrs by liquid scintillation counting analysis", "assay_type": "ADME, organism-based", "settings": "in vivo", "in_short": "as §3"}, "[20]": {"assay": "Drug excretion in human feces at 100 mg, po up to 120 hrs by liquid scintillation counting analysis", "assay_type": "ADME, organism-based", "settings": "in vivo", "in_short": "as §3"}, "[21]": {"assay": "Drug excretion in human feces at 100 mg, po up to 144 hrs by liquid scintillation counting analysis", "assay_type": "ADME, organism-based", "settings": "in vivo"}, "[22]": {"assay": "Drug excretion in mouse urine at 100 mg/kg, po", "assay_type": "ADME, organism-based", "design": "dose 100 mg/kg, route oral", "settings": "read-out: Drug excretion"}, "[23]": {"assay": "Drug excretion in monkey urine at 60 mg/kg, po", "assay_type": "ADME, organism-based, Macaca mulatta", "design": "dose 60 mg/kg, route oral", "settings": "rhesus monkey, read-out: Drug excretion"}, "[24]": {"assay": "Drug excretion in rat urine at 100 mg/kg, po", "assay_type": "ADME, organism-based", "design": "dose 100 mg/kg, route oral", "settings": "read-out: Drug excretion"}, "Homo sapiens [25]": {"system": "Homo sapiens", "assay": "Total drug excretion in human at 100 mg, po up to 4 hrs by liquid scintillation counting analysis", "assay_type": "ADME, organism-based", "settings": "in vivo", "in_short": "(§4)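 Mass balance after single oral 100 mg [14C] dose to healthy males: cumulative urinary plus fecal radioactivity (LSC; feces combusted first) as % of dose per subject, urine and feces collected in timed intervals to 120 h.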"}, "Homo sapiens [26]": {"system": "Homo sapiens", "assay": "Total drug excretion in human at 100 mg, po up to 8 hrs by liquid scintillation counting analysis", "assay_type": "ADME, organism-based", "settings": "in vivo", "in_short": "as §4"}, "Homo sapiens [27]": {"system": "Homo sapiens", "assay": "Total drug excretion in human at 100 mg, po up to 12 hrs by liquid scintillation counting analysis", "assay_type": "ADME, organism-based", "settings": "in vivo", "in_short": "as §4"}, "Homo sapiens [28]": {"system": "Homo sapiens", "assay": "Total drug excretion in human at 100 mg, po up to 24 hrs by liquid scintillation counting analysis", "assay_type": "ADME, organism-based", "settings": "in vivo", "in_short": "as §4"}, "Homo sapiens [29]": {"system": "Homo sapiens", "assay": "Total drug excretion in human at 100 mg, po up to 48 hrs by liquid scintillation counting analysis", "assay_type": "ADME, organism-based", "settings": "in vivo", "in_short": "as §4"}, "Homo sapiens [30]": {"system": "Homo sapiens", "assay": "Total drug excretion in human at 100 mg, po up to 72 hrs by liquid scintillation counting analysis", "assay_type": "ADME, organism-based", "settings": "in vivo", "in_short": "as §4"}, "Homo sapiens [31]": {"system": "Homo sapiens", "assay": "Total drug excretion in human at 100 mg, po up to 96 hrs by liquid scintillation counting analysis", "assay_type": "ADME, organism-based", "settings": "in vivo", "in_short": "as §4"}, "Homo sapiens [32]": {"system": "Homo sapiens", "assay": "Total drug excretion in human at 100 mg, po up to 120 hrs by liquid scintillation counting analysis", "assay_type": "ADME, organism-based", "settings": "in vivo", "in_short": "as §4"}}, "data": [{"compound": "CCN(CC)[14C](=O)C1(c2ccccc2)CC1CN.Cl", "note": "(stereo not drawn)", "values": [{"measurement": "Drug excretion", "setting": "Homo sapiens [1]", "result": 96.9, "unit": "%"}, {"measurement": "Cmax", "setting": "Homo sapiens [2]", "result": 679, "unit": "ng.Eq/ml"}, {"measurement": "AUCt", "setting": "Homo sapiens [3]", "result": 6446.3, "unit": "ng.Eq.hr/ml"}, {"measurement": "AUC", "setting": "Homo sapiens [4]", "result": 7325.3, "unit": "ng.Eq.hr/ml"}, {"measurement": "Tmax", "setting": "Homo sapiens [5]", "result": 4.3, "unit": "h"}, {"measurement": "t1/2", "setting": "Homo sapiens [6]", "result": 7.7, "unit": "h"}, {"measurement": "Drug excretion", "setting": "[7]", "result": 24.8, "unit": "%"}, {"measurement": "Drug recovery", "setting": "Plasma", "result": 99.1, "unit": "%"}, {"measurement": "Drug excretion", "setting": "[8]", "result": 48.5, "unit": "%"}, {"measurement": "Drug excretion", "setting": "[9]", "result": 60.8, "unit": "%"}, {"measurement": "Drug excretion", "setting": "[10]", "result": 79.4, "unit": "%"}, {"measurement": "Drug excretion", "setting": "[11]", "result": 89.3, "unit": "%"}, {"measurement": "Drug excretion", "setting": "[12]", "result": 92.1, "unit": "%"}, {"measurement": "Drug excretion", "setting": "[13]", "result": 92.8, "unit": "%"}, {"measurement": "Drug excretion", "setting": "[14]", "result": 93.1, "unit": "%"}, {"measurement": "Drug excretion", "setting": "[15]", "result": 93.3, "unit": "%"}, {"measurement": "Drug excretion", "setting": "[16]", "result": 0.407, "unit": "%"}, {"measurement": "Drug excretion", "setting": "[17]", "result": 2.83, "unit": "%"}, {"measurement": "Drug excretion", "setting": "[18]", "result": 3.27, "unit": "%"}, {"measurement": "Drug excretion", "setting": "[19]", "result": 3.62, "unit": "%"}, {"measurement": "Drug excretion", "setting": "[20]", "result": 3.65, "unit": "%"}, {"measurement": "Drug excretion", "setting": "[21]", "result": 3.65, "unit": "%"}, {"measurement": "dose excreted", "setting": "[22]", "result": 63, "unit": "%"}, {"measurement": "dose excreted", "setting": "[23]", "result": 40, "unit": "%"}, {"measurement": "dose excreted", "setting": "[24]", "result": 63, "unit": "%"}, {"measurement": "Drug excretion", "setting": "Homo sapiens [25]", "result": 24.8, "unit": "%"}, {"measurement": "Drug excretion", "setting": "Homo sapiens [26]", "result": 48.5, "unit": "%"}, {"measurement": "Drug excretion", "setting": "Homo sapiens [27]", "result": 60.8, "unit": "%"}, {"measurement": "Drug excretion", "setting": "Homo sapiens [28]", "result": 79.6, "unit": "%"}, {"measurement": "Drug excretion", "setting": "Homo sapiens [29]", "result": 92.2, "unit": "%"}, {"measurement": "Drug excretion", "setting": "Homo sapiens [30]", "result": 95.4, "unit": "%"}, {"measurement": "Drug excretion", "setting": "Homo sapiens [31]", "result": 96.5, "unit": "%"}, {"measurement": "Drug excretion", "setting": "Homo sapiens [32]", "result": 96.8, "unit": "%"}]}]}
